pIC50: −log10 of the molar value.
Assays:
[1] = Inhibition of peptidylglutamyl-peptide hydrolyzing-like activity of 20S proteasome in lymphoblastoid cells after 30 mins; assay type: cell-based, Homo sapiens
Summary of the method: (§1)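 Proteasome partially purified from lymphoblastoid cell lines, then affinity-purified (anti-α-subunit mAb) and dialyzed against 25 mM Tris-HCl pH 7.5; protein by BCA. Enzyme untreated or pretreated with 0.001–10 test compound, then incubated with subsite-specific fluorogenic substrate 30 min at 37 °C in activity buffer; fluorescence ex 360/em 465 nm. IC50 from fit of percent control vs concentration, Y=100/(1+(X/IC50))^A.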

[2] = Inhibition of trypsin-like activity of 20S proteasome in lymphoblastoid cells after 30 mins; assay type: cell-based, Homo sapiens; summary of the method: as §1
[3] = Inhibition of chymotrypsin-like activity of 20S proteasome in lymphoblastoid cells after 30 mins; assay type: cell-based, Homo sapiens; summary of the method: as §1
[4] = species: Homo sapiens; test: Stability in human plasma after 6 hrs

| Structure (SMILES) | pIC50 [1] | pIC50 [2] | pIC50 [3] | half-life [4] |
| --- | --- | --- | --- | --- |
| CCOC(=O)/C=C/[C@H](CCC(N)=O)NC(=O)[C@H](CC(C)C)NC(=O)[C@@H]1Cc2ccccc2CN1C(=O)c1cccc(O)c1C | < 5.00 | 6.36 | < 5.00 | > 6 h |
| CCOC(=O)/C=C/[C@H](CCC(N)=O)NC(=O)[C@H](CC(C)C)NC(=O)[C@H](CC(C)C)NC(=O)c1cccc(O)c1C | < 5.00 | 6.84 | 5.08 | > 6 h |
| CCOC(=O)/C=C/[C@H](CCC(N)=O)NC(=O)[C@@H]1Cc2ccccc2CN1C(=O)[C@@H](NC(=O)c1cccc(O)c1C)C(C)C | < 5.00 | 5.63 | < 5.00 | > 6 h |
| CCOC(=O)/C=C/[C@H](CC(C)C)NC(=O)[C@H](CC(C)C)NC(=O)[C@@H]1Cc2ccccc2CN1C(=O)c1cccc(O)c1C | < 5.00 | 6.80 | 5.16 | > 6 h |
| CCOC(=O)/C=C/[C@H](CC(C)C)NC(=O)[C@@H]1Cc2ccccc2CN1C(=O)[C@@H](NC(=O)c1cccc(O)c1C)C(C)C | < 5.00 | 5.07 | < 5.00 | > 6 h |
| CCOC(=O)/C=C/[C@H](CCC(N)=O)NC(=O)[C@@H]1Cc2ccccc2CN1C(=O)[C@H](CC(C)C)NC(=O)c1cccc(O)c1C | < 5.00 | 5.23 | < 5.00 | > 6 h |
| CCOC(=O)/C=C/[C@H](CCC(N)=O)NC(=O)[C@H](CO)NC(=O)[C@@H]1Cc2ccccc2CN1C(=O)c1cccc(O)c1C | < 5.00 | 6.46 | < 5.00 | > 6 h |

The next lines start with the values.

| pIC50 [1] | pIC50 [2] | pIC50 [3] | half-life [4] | Structure (SMILES) |
| --- | --- | --- | --- | --- |
| < 5.00 | < 5.00 | < 5.00 | > 6 h | CCOC(=O)/C=C/[C@H](CC(C)C)NC(=O)[C@@H]1Cc2ccccc2CN1C(=O)[C@H](CC(C)C)NC(=O)c1cccc(O)c1C |
| < 5.00 | 7.25 | < 5.00 | > 6 h | CCOC(=O)/C=C/[C@H](CCC(N)=O)NC(=O)[C@H](CO)NC(=O)[C@@H](NC(=O)c1cccc(O)c1C)C(C)C |
| < 5.00 | 7.48 | < 5.00 | > 6 h | CCOC(=O)/C=C/[C@H](CC(C)C)NC(=O)[C@H](CO)NC(=O)[C@@H](NC(=O)c1cccc(O)c1C)C(C)C |
| < 5.00 | 7.01 | 5.13 | > 6 h | CCOC(=O)/C=C/[C@H](CC(C)C)NC(=O)[C@H](CO)NC(=O)[C@@H]1Cc2ccccc2CN1C(=O)c1cccc(O)c1C |

— ChEMBL document CHEMBL1147181, “Glutamine vinyl ester proteasome inhibitors selective for trypsin-like (beta2) subunit” (Eur J Med Chem, 2007)
